We go through ten compounds from ChEMBL document CHEMBL1152940 (Bioorg Med Chem, 2009).

Molecules are shown by their SMILES.

Assay [1] deals with T1, D(2) dopamine receptor (Rattus norvegicus, UniProt P61169). As to the kind of experiment: Agonist activity at rat dopamine D2short receptor expressed in CHO-K1 cells assessed as stimulation of [35S]GTPgammaS binding by liquid scintillation counting. The class given is functional, cell-based. (In general: GTPγS is a poorly hydrolysed GTP analogue; its binding reports G protein activation.)
T1 sequence (P61169 whole entry): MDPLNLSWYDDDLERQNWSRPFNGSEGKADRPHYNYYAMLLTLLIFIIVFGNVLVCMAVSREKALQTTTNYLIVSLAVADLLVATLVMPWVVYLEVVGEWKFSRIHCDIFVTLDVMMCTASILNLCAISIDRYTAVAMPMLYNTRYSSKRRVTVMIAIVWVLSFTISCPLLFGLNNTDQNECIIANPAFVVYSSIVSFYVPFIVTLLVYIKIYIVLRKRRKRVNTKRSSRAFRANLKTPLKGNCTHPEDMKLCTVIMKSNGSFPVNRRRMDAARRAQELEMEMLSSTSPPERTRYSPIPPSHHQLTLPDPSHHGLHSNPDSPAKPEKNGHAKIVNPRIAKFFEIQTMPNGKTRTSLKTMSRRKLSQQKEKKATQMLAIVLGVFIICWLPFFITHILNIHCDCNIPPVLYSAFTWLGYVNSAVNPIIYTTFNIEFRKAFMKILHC

The target in the next assay is D(1A) dopamine receptor (Homo sapiens, UniProt P21728). As to the kind of experiment: Displacement of [3H]SCH23390 from dopamine D1 receptor expressed in Ltk deficient fibroblast cells by liquid scintillation counting. Format: cell-based. Background: Displacement assays read how much labelled ligand stays bound in the presence of the test substance.
Sequence of D(1A) dopamine receptor (P21728 whole entry): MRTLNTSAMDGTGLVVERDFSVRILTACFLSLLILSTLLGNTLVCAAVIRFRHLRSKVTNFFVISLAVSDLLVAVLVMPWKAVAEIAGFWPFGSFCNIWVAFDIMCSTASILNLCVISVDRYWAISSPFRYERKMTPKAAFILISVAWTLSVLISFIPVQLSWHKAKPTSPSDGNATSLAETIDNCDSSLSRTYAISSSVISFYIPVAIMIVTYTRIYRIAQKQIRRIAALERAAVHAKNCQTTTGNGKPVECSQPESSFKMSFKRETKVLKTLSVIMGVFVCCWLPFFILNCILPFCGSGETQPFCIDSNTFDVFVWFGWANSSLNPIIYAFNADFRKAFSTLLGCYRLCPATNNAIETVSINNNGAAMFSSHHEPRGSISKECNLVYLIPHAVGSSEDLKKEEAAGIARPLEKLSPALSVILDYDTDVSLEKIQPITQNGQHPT
Assay [2] concerns the target T1, D(2) dopamine receptor. In words: Displacement of [3H]raclopride from rat dopamine D2short receptor expressed in CHO-K1 cells by liquid scintillation counting. Format: cell-based.
In assay [3] the target is D(2) dopamine receptor (Rattus norvegicus) (UniProt P61169). In words: Agonist activity at rat dopamine D2short receptor expressed in CHO-K1 cells assessed as stimulation of [35S]GTPgammaS binding by liquid scintillation counting relative to dopamine. The class given is functional, cell-based. The procedure, abridged: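 Membranes from CHO-K1 cells stably expressing the receptor were prepared by sonication in Tris buffer (pH 7.4, with NaCl, KCl, MgCl2 and EDTA). They were incubated with 0.2 nM [35S]GTPγS, 10 µM GDP and a compound concentration series for 90 min at 25 °C. Samples were filtered on GF/B and washed with ice-cold phosphate buffer before scintillation counting. Curves were fitted by non-linear regression. Means ± SEM come from ≥2 independent experiments, each in duplicate.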
Sequence of D(2) dopamine receptor (Rattus norvegicus) (P61169 whole entry): as the sequence (P61169 whole entry) above

The nature of assay [4]: Selectivity index, ratio of Ki for dopamine D1 receptor to Ki for rat dopamine D2short receptor.

Take `Cc1cc2c3c(c1)-c1c(ccc(O)c1O)C[C@H]3N(C)CC2`: the EC50 (as a rule, the concentration needed to bring the measured effect to its halfway point) on D(2) dopamine receptor [1] came to 43 nM.
For `CCN1CCc2cc(-c3ccc(O)cc3)cc3c2[C@H]1Cc1ccc(O)c(O)c1-3`, the Ki (usually the dissociation constant of the complex between target and ligand, obtained from inhibition or displacement) at D(1A) dopamine receptor was determined as 124 nM; at D(2) dopamine receptor [2], 1.5 nM. Besides, the EC50 on D(2) dopamine receptor [1] was 8.7 nM. Also, the Efficacy in assay [3] is 112%. For the same compound, in assay [4], the Ratio Ki is 83.
In the same order, the values of `CCCN1CCc2cc(-c3ccc(O)cc3)cc3c2[C@H]1Cc1ccc(O)c(O)c1-3` are 94 nM, 2 nM, 12 nM, 99% and 47.
With `CN1CCc2cccc3c2[C@H]1Cc1ccc(O)c(O)c1-3`, the Efficacy in assay [3] worked out at 58%.
At D(1A) dopamine receptor, `CN1CCc2cc(-c3ccc(O)cc3)cc3c2[C@H]1Cc1ccc(O)c(O)c1-3` registered an inhibitory constant (Ki) of 755 nM. Besides, at D(2) dopamine receptor [1], the 50% effective concentration (EC50) is 8.5 nM. Besides, the Ratio Ki in assay [4] amounted to 182.
In the same order, the values of `CN1CCc2cc(-c3ccccc3)cc3c2[C@H]1Cc1ccc(O)c(O)c1-3` are 88 nM, 23 nM and 7.5.
On to `CCN1CCc2cc(-c3ccccc3)cc3c2[C@H]1Cc1ccc(O)c(O)c1-3`, for which the inhibition constant Ki was determined as 31 nM at D(1A) dopamine receptor and 14 nM on D(2) dopamine receptor [2]. For the same compound, the half-maximal effective concentration (EC50) at D(2) dopamine receptor [1] was found to be 51 nM. Besides, the Efficacy in assay [3] came out at 72%. In assay [4], the Ratio Ki is 2.2.
On to `CCCN1CCc2cc(-c3ccccc3)cc3c2[C@H]1Cc1ccc(O)c(O)c1-3`, for which the inhibition constant (Ki) on D(1A) dopamine receptor is 669 nM; at D(2) dopamine receptor [2], 192 nM. Moreover, the EC50 at D(2) dopamine receptor [1] turned out to be 577 nM. In assay [3], the Efficacy turned out to be 100%. Moreover, the Ratio Ki in assay [4] is 3.5.
On to `CCN1CCc2cc(C)cc3c2[C@H]1Cc1ccc(O)c(O)c1-3`, for which the inhibition constant (Ki) on D(1A) dopamine receptor stood at 1340 nM; on D(2) dopamine receptor [2], 115 nM. Also, the EC50 on D(2) dopamine receptor [1] was 480 nM. Also, the Efficacy in assay [3] amounted to 112%. Further, the Ratio Ki in assay [4] was found to be 12.
In the same order, the values of `CCCN1CCc2cc(C)cc3c2[C@H]1Cc1ccc(O)c(O)c1-3` are 278 nM, 9.2 nM, 40 nM, 65% and 30.
